Values joined by “and” are separate entries in the source; they are usually repeats but may differ in a detail not shown here. Identical values can stand only once.
Key:
[1] = biological target: IDH1-R132H (Homo sapiens, UniProt O75874, R132H); assay: Mutant IDH1 inhibition assay with purified enzyme; format: biochemical; details: for IC50: IC50 against the mutant IDH1, purified IDH1-R132H enzyme; for inhibition at 392 µM: read-out: maximal enzyme inhibition (inhibitory efficiency), purified IDH1-R132H enzyme, tested range 0.19 – 392 µM
[2] = system: mutant IDH1 activity (2-HG production) in IDH1-R132H-mutated astrocytoma cell line; format: cell-based; details: 50 µM, 8 h post-incubation, IDH1-mutated astrocytoma cells
Procedure, shortened: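 Isogenic anaplastic astrocytoma lines (WHO grade III-derived subclone with native IDH1-R132H; WT-IDH1 control) were seeded in duplicate at 30,000/well. At confluency, medium was replaced with test compound at 50 µM final (from 20 mM DMSO stock), n=2/experiment, under standard culture conditions. Supernatant was sampled at 4 and 8 h and stored at -80°C. D-2-HG was measured by LC-MS/MS. Controls were vehicle-treated mutant and WT cells.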

[3] = biological target: mutant IDH1-R132H enzyme; details: read-out: IC50 against the mutant IDH1-R132H enzyme; cited from earlier work
[4] = Tissue distribution studies; format: in vivo, BALB/C mice; details: for Biodistribution, Bladder / Biodistribution, Blood / Biodistribution, Bone / Biodistribution, Brain / Biodistribution, Heart / Biodistribution, Intestines / Biodistribution, Kidneys / Biodistribution, Liver / Biodistribution, Lungs / Biodistribution, Muscle / Biodistribution, Skin / Biodistribution, Spleen / Biodistribution, Stomach / Biodistribution, Thyroid: mean ± SD, n=5
[5] = system: IDH1-R132H mutant and WT-IDH1 astrocytoma cell lines; assay: Cell uptake studies of labeled inhibitors; format: cell-based; details: for cell uptake, % of the added activity: mutant IDH1 cell line
Procedure, shortened: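 IDH1-R132H and isogenic WT-IDH1 astrocytoma cells were plated about 24 h ahead at 20,000–30,000/well, then PBS-washed. Cells were incubated with radioiodinated test compound (~3.7 kBq/well) in culture medium at 37°C, 5% CO2, for 0.25–4 h. Co-incubation used unlabeled analog (0–100 µM) for 3 h, or 0.1%/1% versus 10% FBS. After ice-cold PBS washes and 5 min RT lysis, lysate, supernatant and washes were gamma-counted. Uptake is % incubation dose/well.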

[6] = 5 min after i.v. injection, listed as 125I-labeled 1

IDH1-R132H, sequence (O75874 whole entry R132H): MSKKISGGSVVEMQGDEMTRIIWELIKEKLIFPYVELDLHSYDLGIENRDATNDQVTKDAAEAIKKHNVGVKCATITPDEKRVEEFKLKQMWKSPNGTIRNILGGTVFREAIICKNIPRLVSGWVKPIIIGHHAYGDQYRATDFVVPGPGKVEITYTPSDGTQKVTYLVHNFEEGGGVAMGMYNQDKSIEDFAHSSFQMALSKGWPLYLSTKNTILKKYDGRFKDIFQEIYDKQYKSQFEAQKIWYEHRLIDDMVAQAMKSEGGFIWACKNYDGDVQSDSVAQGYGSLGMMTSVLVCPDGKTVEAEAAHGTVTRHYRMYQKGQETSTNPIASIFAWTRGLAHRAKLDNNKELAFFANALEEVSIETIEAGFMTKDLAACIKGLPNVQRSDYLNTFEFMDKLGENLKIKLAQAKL

In the case of `CCCCc1ccc(NS(=O)(=O)c2ccc(C)c(C(=O)N3CCN(c4ccccc4I)CC3)c2)cc1` [Compound 1, N-(4-Butylphenyl)-3-(4-(2-iodophenyl)piperazine-1-carbonyl)-4-methylbenzenesulfonamide], the IC50 ([1]; 0.19 – 392 µM) is reported as 1.7 µM and ~2 µM, the inhibition at 392 µM [1] is reported as roughly 100% and the “decrease of 2-HG concentration in mutant IDH1 cell supernatants” value [2] is reported as 43%.
With `CCCCc1ccc(NS(=O)(=O)c2ccc(C)c(C(=O)N3CCN(c4ccc(I)cc4)CC3)c2)cc1` [Compound 2, N-(4-Butylphenyl)-3-(4-(4-iodophenyl)piperazine-1-carbonyl)-4-methylbenzenesulfonamide] the “activity against mutant IDH1 (in words)” value ([1]; purified IDH1-R132H enzyme, 0.19 – 392 µM) was “did not show any significant activity”.
With `CCCCc1ccc(NS(=O)(=O)c2ccc(C)c(C(=O)N3CCN(c4ccccc4OCCF)CC3)c2)cc1` [Compound 4, N-(4-Butylphenyl)-3-(4-(2-(2-fluoroethoxy)phenyl)piperazine-1-carbonyl)-4-methylbenzenesulfonamide] the IC50 ([1]; 0.19 – 392 µM) was 2.3 µM and ~2 µM, the inhibition at 392 µM [1] was roughly 100% and the “decrease of 2-HG concentration in mutant IDH1 cell supernatants” value [2] was 50%.
With `CCCCc1ccc(NS(=O)(=O)c2ccc(C)c(C(=O)N3CCN(c4ccc(OCCF)cc4)CC3)c2)cc1` [Compound 5, N-(4-Butylphenyl)-3-(4-(4-(2-fluoroethoxy)phenyl)piperazine-1-carbonyl)-4-methylbenzenesulfonamide] the IC50 ([1]; 0.19 – 392 µM) was 1.2 µM, the “maximal enzyme inhibition (inhibitory efficiency)” value ([1]; purified IDH1-R132H enzyme, tested range 0.19 – 392 µM, 392 µM) was 26.4% and the inhibition at 392 µM [1] was roughly 30%.
`COc1ccccc1N1CCN(C(=O)c2cc(S(=O)(=O)Nc3ccc(CCCF)cc3)ccc2C)CC1` [Compound 6, N-(4-(3-Fluoropropyl)phenyl)-3-(4-(2-methoxyphenyl)piperazine-1-carbonyl)-4-methylbenzenesulfonamide] showed an IC50 ([1]; 0.19 – 392 µM) of 2.7 µM and an inhibition at 392 µM [1] of 99%.
For `COc1ccccc1N1CCN(C(=O)c2cc(S(=O)(=O)Nc3ccc(CCCCF)cc3)ccc2C)CC1` [Compound 7, N-(4-(4-Fluorobutyl)phenyl)-3-(4-(2-methoxyphenyl)piperazine-1-carbonyl)-4-methylbenzenesulfonamide], the IC50 ([1]; 0.19 – 392 µM) was 2.4 µM and the inhibition at 392 µM [1] was 81%.
In the case of `CCCCc1ccc(NS(=O)(=O)c2ccc(C)c(C(=O)N3CCN(c4ccccc4OC)CC3)c2)cc1` [Compound A, N-(4-butylphenyl)-3-(4-(2-methoxyphenyl)piperazine-1-carbonyl)-4-methylbenzenesulfonamide, reference compound], the IC50 ([1]; 0.19 – 392 µM) is given as 2.2 µM, the inhibition at 392 µM [1] is given as roughly 100% and the IC50 [3] is given as less than 1 µM.
In the case of `CCCCc1ccc(NS(=O)(=O)c2ccc(C)c(C(=O)N3CCN(c4ccccc4[125I])CC3)c2)cc1` [[^125I]1, N-(4-Butylphenyl)-3-(4-(2-[^125I]iodophenyl)piperazine-1-carbonyl)-4-methylbenzenesulfonamide], the “uptake in the brain” value ([4]; 1 – 4 h after injection) is reported as no more than 0.07 %ID/g, the “Biodistribution, Bladder” value ([4]; 5 min after i.v. injection) is reported as 0.03 ± 0.01 %ID and the “Biodistribution, Blood” value ([4]; 5 min after i.v. injection) is reported as “about 12 %ID”. The “Biodistribution, Bone” value ([4]; 5 min after i.v. injection) was 3.92 ± 1.45 %ID, the “Biodistribution, Brain” value ([4]; 5 min after i.v. injection) was 0.15 ± 0.05 %ID and the “Biodistribution, Heart” value ([4]; 5 min after i.v. injection) was 1.11 ± 0.39 %ID. The “Biodistribution, Intestines” value ([4]; 5 min after i.v. injection) was 6.37 ± 5.80 %ID, the “Biodistribution, Kidneys” value ([4]; 5 min after i.v. injection) was 3.50 ± 1.08 %ID and the “Biodistribution, Liver” value ([4]; 5 min after i.v. injection) was “About 30 %ID”. For the same molecule, the “Biodistribution, Lungs” value ([4]; 5 min after i.v. injection) was 1.69 ± 0.83 %ID, the “Biodistribution, Muscle” value ([4]; 5 min after i.v. injection) was 13.79 ± 4.85 %ID and the “Biodistribution, Skin” value ([4]; 5 min after i.v. injection) was 3.31 ± 0.74 %ID. The “Biodistribution, Spleen” value ([4]; 5 min after i.v. injection) was 0.36 ± 0.12 %ID, the “Biodistribution, Stomach” value ([4]; 5 min after i.v. injection) was 0.40 ± 0.12 %ID and the “Biodistribution, Thyroid” value ([4]; 5 min after i.v. injection) was 0.32 ± 0.18 %ID. The “Biodistribution, Blood” value [4, 6] was 11.83 ± 1.99 %ID, the “Biodistribution, Liver” value [4, 6] was 29.43 ± 5.60 %ID and the “activity concentration in the thyroid gland” value ([4]; 5 min after injection) was 1.69 ± 0.93 %ID/g. The “uptake in the brain” value ([4]; 5 min after injection) was 0.39 ± 0.13 %ID, the “Biodistribution, Bladder” value ([4]; 1 h after i.v. injection) was 0.01 ± 0.01 %ID and the “Biodistribution, Blood” value ([4]; 1 h after i.v. injection) was 0.71 ± 0.27 %ID. For the same molecule, the “Biodistribution, Bone” value ([4]; 1 h after i.v. injection) was 1.21 ± 0.14 %ID, the “Biodistribution, Brain” value ([4]; 1 h after i.v. injection) was 0.03 ± 0.01 %ID and the “Biodistribution, Heart” value ([4]; 1 h after i.v. injection) was 0.12 ± 0.02 %ID. For the same molecule, the “Biodistribution, Intestines” value ([4]; 1 h after i.v. injection) was 38.13 ± 1.49 %ID, the “Biodistribution, Kidneys” value ([4]; 1 h after i.v. injection) was 0.88 ± 0.14 %ID and the “Biodistribution, Liver” value ([4]; 1 h after i.v. injection) was 13.30 ± 0.69 %ID. The “Biodistribution, Lungs” value ([4]; 1 h after i.v. injection) was 0.17 ± 0.02 %ID, the “Biodistribution, Muscle” value ([4]; 1 h after i.v. injection) was 8.21 ± 0.77 %ID and the “Biodistribution, Skin” value ([4]; 1 h after i.v. injection) was 2.90 ± 1.07 %ID. The “Biodistribution, Spleen” value ([4]; 1 h after i.v. injection) was 0.05 ± 0.01 %ID, the “Biodistribution, Stomach” value ([4]; 1 h after i.v. injection) was 0.65 ± 0.18 %ID and the “Biodistribution, Thyroid” value ([4]; 1 h after i.v. injection) was 0.04 ± 0.03 %ID. The “maximum excreted into the urine” value ([4]; 1 h after injection) was 2.84 % ID, the “Biodistribution, Bladder” value ([4]; 2 h after i.v. injection) was 0.02 ± 0.03 %ID and the “Biodistribution, Blood” value ([4]; 2 h after i.v. injection) was 0.29 ± 0.09 %ID. The “Biodistribution, Bone” value ([4]; 2 h after i.v. injection) was 0.60 ± 0.29 %ID, the “Biodistribution, Brain” value ([4]; 2 h after i.v. injection) was 0.02 ± 0.01 %ID and the “Biodistribution, Heart” value ([4]; 2 h after i.v. injection) was 0.04 ± 0.01 %ID. For the same molecule, the “Biodistribution, Intestines” value ([4]; 2 h after i.v. injection) was 53.24 ± 7.84 %ID, the “Biodistribution, Kidneys” value ([4]; 2 h after i.v. injection) was 0.43 ± 0.15 %ID and the “Biodistribution, Liver” value ([4]; 2 h after i.v. injection) was 6.57 ± 1.77 %ID. For the same molecule, the “Biodistribution, Lungs” value ([4]; 2 h after i.v. injection) was 0.07 ± 0.03 %ID, the “Biodistribution, Muscle” value ([4]; 2 h after i.v. injection) was 3.91 ± 0.87 %ID and the “Biodistribution, Skin” value ([4]; 2 h after i.v. injection) was 1.25 ± 0.53 %ID. For the same molecule, the “Biodistribution, Spleen” value ([4]; 2 h after i.v. injection) was 0.03 ± 0.01 %ID, the “Biodistribution, Stomach” value ([4]; 2 h after i.v. injection) was 0.63 ± 0.82 %ID and the “Biodistribution, Thyroid” value ([4]; 2 h after i.v. injection) was 0.05 ± 0.05 %ID. For the same molecule, the “activity in the hepatobiliary system” value ([4]; 2 h after injection) was “approximately 60 % ID”, the “Biodistribution, Bladder” value ([4]; 4 h after i.v. injection) was 0.01 ± 0.01 %ID and the “Biodistribution, Blood” value ([4]; 4 h after i.v. injection) was “about 0.13 %ID”. For the same molecule, the “Biodistribution, Bone” value ([4]; 4 h after i.v. injection) was 0.22 ± 0.14 %ID, the “Biodistribution, Brain” value ([4]; 4 h after i.v. injection) was 0.01 ± 0.00 %ID and the “Biodistribution, Heart” value ([4]; 4 h after i.v. injection) was 0.01 ± 0.00 %ID. The “Biodistribution, Intestines” value ([4]; 4 h after i.v. injection) was 41.40 ± 6.02 %ID, the “Biodistribution, Kidneys” value ([4]; 4 h after i.v. injection) was 0.16 ± 0.03 %ID and the “Biodistribution, Liver” value ([4]; 4 h after i.v. injection) was 3.41 ± 0.62 %ID. For the same molecule, the “Biodistribution, Lungs” value ([4]; 4 h after i.v. injection) was 0.03 ± 0.01 %ID, the “Biodistribution, Muscle” value ([4]; 4 h after i.v. injection) was 1.57 ± 0.34 %ID and the “Biodistribution, Skin” value ([4]; 4 h after i.v. injection) was 0.56 ± 0.09 %ID. For the same molecule, the “Biodistribution, Spleen” value ([4]; 4 h after i.v. injection) was 0.01 ± 0.01 %ID, the “Biodistribution, Stomach” value ([4]; 4 h after i.v. injection) was 1.22 ± 2.12 %ID and the “Biodistribution, Thyroid” value ([4]; 4 h after i.v. injection) was 0.06 ± 0.03 %ID. The “Biodistribution, Blood” value ([4]; 4 h after i.v. injection, listed as 125I-labeled 1) was 0.13 ± 0.01 %ID, the “activity concentration in the thyroid gland” value ([4]; 4 h after injection) was 0.42 ± 0.16 %ID/g and the “activity concentration in the vital organs except liver” value ([4]; 4 h after injection) was less than 0.2 % ID/g. The “average uptake ratio mutant-IDH1 / WT-IDH1 cell lines” value ([5]; 2 h incubation) was 1.66, the “maximal increase in uptake versus no-carrier-added tracer” value ([5]; co-incubation with 10 µM unlabeled 1, 3 h) was 53 fold and the “cell uptake, % of the added activity” value ([5]; 15 min incubation) was “about 0.5%”. For the same molecule, the “cell uptake, % of the added activity” value ([5]; 3 h incubation) was 0.80 ± 0.04%.

— PMC4893934 (European journal of medicinal chemistry, 2016)
